Measurements as given in ChEMBL document CHEMBL2321838, “Chemistry and pharmacological studies of 3-alkoxy-2,5-disubstituted-pyridinyl compounds as novel selective α4β2 nicotinic acetylcholine receptor ligands that reduce alcohol intake in rats” (J Med Chem, 2013).
Activity calls are given as the source filed them. The rule behind the calls is not given here.

Key:
[1] = biological target: T1, Neuronal acetylcholine receptor; alpha3/beta4 (Rattus norvegicus, UniProt P04757+P12392); experiment: Desensitization of rat alpha3beta4 nACHR expressed in HEK293 cells assessed as inhibition of 86Rb+ efflux preincubated for 10 mins measured after 2 hrs by liquid scintillation counting analysis; type: cell-based
[2] = biological target: T1, Neuronal acetylcholine receptor; alpha3/beta4; experiment: Agonist activity at rat alpha3beta4 nACHR expressed in HEK293 cells assessed as […] by liquid scintillation counting analysis; type: cell-based
[3] = biological target: T2, Neuronal acetylcholine receptor; alpha4/beta2 (Homo sapiens, UniProt P17787+P43681); experiment: Agonist activity at human alpha4beta2 nACHR expressed in HEK293 cells assessed as […] by liquid scintillation counting analysis relative to nicotine; type: cell-based
Rattus norvegicus [4] = species on record: Rattus norvegicus; experiment: Selectivity ratio of Ki for rat alpha7 nACHR to rat alpha4beta2 nACHR
Rattus norvegicus [5] = species on record: Rattus norvegicus; experiment: Selectivity ratio of Ki for rat alpha3beta4 nACHR to rat alpha4beta2 nACHR
Mustela putorius furo [6] = experiment: Toxicity in ferret assessed as induction of emetic episodes at 0.5 mg/kg, sc measured for 60 mins; type: organism-based; set-up: dose 0.5 mg/kg, route subcutaneous; details: in vivo, 1 h
How it was run: (§1)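 Male ferrets (0.9−1.5 kg), food withheld overnight, water ad libitum. Drug in 0.9% saline, given subcutaneously in the subscapular region after a 30 min acclimation in an individual polycarbonate enclosure. Emesis and nausea-linked behaviours (retching, oral stereotypy, backward walking, locomotion) were scored by 60 min observation with video recording. Affected animals were then given granisetron plus dexamethasone 1 mg/kg i.p.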

Mustela putorius furo [7] = experiment: Toxicity in ferret assessed as increase in breathing at 0.5 mg/kg, sc measured for 60 mins; type: organism-based; set-up: dose 0.5 mg/kg, route subcutaneous; details: in vivo, 1 h; how it was run: as §1
Mustela putorius furo [8] = experiment: Toxicity in ferret assessed as cessation of movement at 0.5 mg/kg, sc measured for 60 mins; type: organism-based; set-up: dose 0.5 mg/kg, route subcutaneous; details: in vivo, 1 h; how it was run: as §1
Mustela putorius furo [9] = experiment: Toxicity in ferret assessed as reduction in locomotor behavior at 0.5 mg/kg, sc measured 1.05 mins to 1 hr post injection; type: organism-based; set-up: dose 0.5 mg/kg, route subcutaneous; details: in vivo; how it was run: as §1
Mustela putorius furo [10] = experiment: Toxicity in ferret assessed as backward walking episodes at 0.5 mg/kg, sc measured 2.20 mins post injection; type: organism-based; set-up: dose 0.5 mg/kg, route subcutaneous; details: in vivo, 132 s; how it was run: as §1
Mustela putorius furo [11] = experiment: Toxicity in ferret assessed as induction of licking behavior at 0.5 mg/kg, sc measured 2.20 mins post injection; type: organism-based; set-up: dose 0.5 mg/kg, route subcutaneous; details: in vivo, 132 s; how it was run: as §1
Mustela putorius furo [12] = experiment: Toxicity in ferret assessed as induction of retching at 0.5 mg/kg, sc measured for 60 mins; type: organism-based; set-up: dose 0.5 mg/kg, route subcutaneous; details: in vivo, 1 h; how it was run: as §1
[13] = biological target: Neuronal acetylcholine receptor; alpha4/beta2 (Rattus norvegicus) (UniProt P09483+P12390); experiment: Ratio of (-)-nicotine Ki to compound Ki for rat alpha4beta2 nACHR; type: protein-complex assay
[14] = biological target: T2, Neuronal acetylcholine receptor; alpha4/beta2; experiment: Agonist activity at human alpha4beta2 nACHR expressed in HEK293 cells assessed as […] by liquid scintillation counting analysis; type: cell-based
Mustela putorius furo [15] = experiment: Toxicity in ferret assessed as induction of stereotypical behavior at 1 to 30 mg/kg, sc measured for 60 mins; type: organism-based; set-up: dose 1-30 mg/kg, route subcutaneous; details: in vivo, 1 h
How it was run: (§2)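 Male ferrets (0.9–1.5 kg), food withheld overnight, water ad libitum. After 30 min acclimation alone in an enclosure, single s.c. subscapular injection (1–30 mg/kg in 0.9% saline); emetic episodes and nausea-related stereotypical behaviours (gagging, licking, backward walking) scored by 60 min observation with video recording; n = 6.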

Mustela putorius furo [16] = experiment: Toxicity in ferret assessed as induction of emetic episodes at 1 to 30 mg/kg, sc measured for 60 mins; type: organism-based; set-up: dose 1-30 mg/kg, route subcutaneous; details: in vivo, 1 h; how it was run: as §2
Rattus norvegicus [17] = experiment: Reduction of alcohol intake in alcohol-preferring rat at 1 mg/kg, sc after 24 hrs; type: functional, organism-based; set-up: dose 1 mg/kg
How it was run: (§3)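 Adult male selectively bred alcohol-preferring (P) rats with two-bottle access (water, alcohol) in Richter tubes, 12:12 light–dark, 22 °C. After stable baseline, single s.c. injection of 0.33, 1 or 3 mg/kg or vehicle; alcohol and water intake (g/kg) read at 2, 4, 6 and 24 h. Crossover, random assignment, ≥3 days between injections, n = 18; mean ± SEM.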

Rattus norvegicus [18] = experiment: Reduction of alcohol intake in alcohol-preferring rat at 3 mg/kg, sc after 6 to 24 hrs; type: functional, organism-based; set-up: dose 3 mg/kg; how it was run: as §3
Rattus norvegicus [19] = experiment: Reduction of alcohol intake in alcohol-preferring rat at […], sc after 2 to 24 hrs; type: functional, organism-based; set-up: dose 0.33 mg/kg
Rattus norvegicus [20] = experiment: Reduction of alcohol intake in sc dosed alcohol-preferring rat after 2 to 24 hrs relative to vehicle-treated control; type: functional, organism-based; how it was run: as §3
[21] = biological target: Neuronal acetylcholine receptor; alpha3/beta4 (Rattus norvegicus) (UniProt P04757+P12392); experiment: Agonist activity at rat alpha3beta4 nACHR expressed in HEK293 cells assessed as stimulation of 86Rb+ efflux after 2 hrs by liquid scintillation counting analysis relative to nicotine; type: cell-based
[22] = biological target: T2, Neuronal acetylcholine receptor; alpha4/beta2; experiment: Desensitization of human alpha4beta2 nACHR expressed in HEK293 cells assessed as inhibition of 86Rb+ efflux preincubated for 10 mins measured after 2 hrs by liquid scintillation counting analysis; type: cell-based
Rattus norvegicus [23] = species on record: Rattus norvegicus; experiment: Displacement of [3H]-Epibatidine from rat nACHR fore-brain by liquid scintillation counting analysis
[24] = biological target: T1, Neuronal acetylcholine receptor; alpha3/beta4; experiment: Displacement of [3H]-Epibatidine from rat alpha3beta4 nACHR expressed in HEK293 cell membranes by liquid scintillation counting analysis; set-up: species or system Membrane

T1 sequence (P04757 whole entry): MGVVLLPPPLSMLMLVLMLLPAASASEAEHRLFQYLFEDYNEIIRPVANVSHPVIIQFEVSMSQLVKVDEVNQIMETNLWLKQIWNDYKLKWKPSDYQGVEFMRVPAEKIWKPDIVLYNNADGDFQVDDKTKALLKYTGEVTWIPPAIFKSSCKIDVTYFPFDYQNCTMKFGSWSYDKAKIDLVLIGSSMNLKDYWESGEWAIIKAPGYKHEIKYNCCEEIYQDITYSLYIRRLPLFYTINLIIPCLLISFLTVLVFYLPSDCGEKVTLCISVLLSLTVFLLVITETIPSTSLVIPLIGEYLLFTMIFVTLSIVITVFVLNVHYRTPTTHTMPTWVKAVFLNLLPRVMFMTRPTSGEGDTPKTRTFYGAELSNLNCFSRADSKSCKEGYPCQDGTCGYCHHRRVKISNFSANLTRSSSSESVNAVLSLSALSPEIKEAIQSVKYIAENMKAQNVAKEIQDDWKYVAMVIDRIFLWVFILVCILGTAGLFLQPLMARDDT
T1 sequence (P12392 whole entry): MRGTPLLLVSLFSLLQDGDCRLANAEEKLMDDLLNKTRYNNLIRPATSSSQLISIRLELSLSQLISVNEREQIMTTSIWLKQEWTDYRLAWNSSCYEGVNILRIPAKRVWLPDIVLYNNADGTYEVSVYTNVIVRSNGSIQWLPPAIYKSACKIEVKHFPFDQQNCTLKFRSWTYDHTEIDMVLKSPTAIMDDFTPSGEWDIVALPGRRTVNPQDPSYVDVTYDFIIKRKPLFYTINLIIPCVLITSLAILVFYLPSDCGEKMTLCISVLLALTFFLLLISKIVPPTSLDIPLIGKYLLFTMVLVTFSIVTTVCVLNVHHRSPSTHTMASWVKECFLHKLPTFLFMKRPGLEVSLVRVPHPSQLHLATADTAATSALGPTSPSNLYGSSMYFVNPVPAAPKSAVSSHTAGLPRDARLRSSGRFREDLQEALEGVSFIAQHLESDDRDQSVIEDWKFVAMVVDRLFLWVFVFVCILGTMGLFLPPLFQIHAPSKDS
T2 sequence (P17787 whole entry): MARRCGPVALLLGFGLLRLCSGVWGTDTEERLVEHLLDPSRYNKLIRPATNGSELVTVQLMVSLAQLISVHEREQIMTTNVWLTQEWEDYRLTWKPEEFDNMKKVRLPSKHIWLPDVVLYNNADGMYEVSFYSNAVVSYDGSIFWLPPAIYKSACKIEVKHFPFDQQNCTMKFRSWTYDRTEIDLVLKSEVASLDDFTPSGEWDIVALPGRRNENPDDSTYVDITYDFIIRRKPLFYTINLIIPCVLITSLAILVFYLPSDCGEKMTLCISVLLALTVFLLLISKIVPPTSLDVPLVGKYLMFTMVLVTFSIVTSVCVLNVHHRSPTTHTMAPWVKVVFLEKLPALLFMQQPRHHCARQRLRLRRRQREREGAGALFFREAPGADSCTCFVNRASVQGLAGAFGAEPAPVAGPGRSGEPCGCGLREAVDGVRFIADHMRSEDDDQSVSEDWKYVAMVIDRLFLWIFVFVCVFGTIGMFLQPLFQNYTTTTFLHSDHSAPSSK
T2 sequence (P43681 whole entry): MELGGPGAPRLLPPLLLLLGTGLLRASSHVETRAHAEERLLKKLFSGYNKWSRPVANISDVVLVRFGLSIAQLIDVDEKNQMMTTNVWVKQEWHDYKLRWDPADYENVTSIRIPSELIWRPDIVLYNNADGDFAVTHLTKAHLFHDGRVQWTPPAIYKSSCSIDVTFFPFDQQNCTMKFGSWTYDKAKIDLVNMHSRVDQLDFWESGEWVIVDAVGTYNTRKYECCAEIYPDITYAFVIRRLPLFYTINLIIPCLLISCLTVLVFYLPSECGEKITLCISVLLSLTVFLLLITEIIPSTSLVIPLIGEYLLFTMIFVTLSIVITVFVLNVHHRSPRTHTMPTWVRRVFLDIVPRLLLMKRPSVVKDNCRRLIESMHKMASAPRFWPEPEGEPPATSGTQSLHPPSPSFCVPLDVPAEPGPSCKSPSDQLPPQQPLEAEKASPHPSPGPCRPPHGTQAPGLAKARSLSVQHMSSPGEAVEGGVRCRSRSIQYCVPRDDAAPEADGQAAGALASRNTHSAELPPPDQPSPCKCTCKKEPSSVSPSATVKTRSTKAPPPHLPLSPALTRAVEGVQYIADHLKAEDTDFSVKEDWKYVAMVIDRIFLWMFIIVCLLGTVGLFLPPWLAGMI

Row | Structure (SMILES) | IC50 [1] | EC50 ([2]; hek293) | Emax [3] | Ratio Ki (Rattus norvegicus [4]) | Ratio Ki (Rattus norvegicus [5]) | EC50 ([14]; hek293) | other results
1 | Cc1ncc(C#CC2CC2)cc1OC[C@@H]1CCN1 | > 10 µM | Not Active | 17% | 16000 | 16000 |  | 
2 | c1cnc2cc3c(cc2n1)[C@@H]1CNC[C@H]3C1 [VARENICLINE] |  |  |  |  |  |  | Activity (Mustela putorius furo [6]): Non-toxic; Activity (Mustela putorius furo [7]): Toxic; Activity (Mustela putorius furo [8]): Toxic; Activity (Mustela putorius furo [9]): Toxic; Activity (Mustela putorius furo [10]): Toxic; Activity (Mustela putorius furo [11]): Toxic; Activity (Mustela putorius furo [12]): Toxic; EC50 ([2]; read-out: EC50): 21 µM
3 | Cc1ncc(C#CCCCCO)cc1OC[C@@H]1CCN1 | > 10 µM | Not Active | 20% | 40000 | 70000 |  | Ratio Ki [13]: 2; EC50 ([14]; read-out: EC50): 0.45 µM
4 | Cc1ncc(C#CCCCCF)cc1OC[C@@H]1CCN1 | > 10 µM | Not Active |  |  |  | Not Active | 
5 | CCCCC#Cc1cnc(C)c(OC[C@@H]2CCN2)c1 | > 10 µM | Not Active | 15% | 7800 | 19000 |  | Activity (Mustela putorius furo [15]): Non-toxic; Activity (Mustela putorius furo [16]): Non-toxic; Activity (Rattus norvegicus [17]): Active; Activity (Rattus norvegicus [18]): Active; Activity (Rattus norvegicus [19]): inactive; Activity (Rattus norvegicus [20]): Dose-dependent effect
6 | OCCCCC#Cc1cncc(OC[C@@H]2CCN2)c1 |  |  |  | 11000 | 31000 |  | Emax [21]: 12%; EC50 ([2]; read-out: EC50): 30 µM; IC50 [22]: 0.011 µM
7 | CCCCC#Cc1cnc(C)c(OC[C@@H]2CCCN2)c1 |  | Not Active |  |  |  | Not Active | 
8 | Cc1ncc(C#CCCCCCl)cc1OC[C@@H]1CCN1 | > 10 µM | Not Active |  | 13000 | 17000 | Not Active | Ratio Ki (Rattus norvegicus [23]): 32
9 | CCCCC#Cc1cnc(C(F)(F)F)c(OC[C@@H]2CCN2)c1 |  |  |  |  |  |  | Ratio Ki (Rattus norvegicus [23]): > 100000; Ki [24]: > 100 µM
